Assay results as given in the array DNA melting data of Ke et al. (doi:10.1101/2024.01.08.574731).

Key:
[1] = folding enthalpy; higher = less favourable; fluorescence melt of hairpins on a sequencing array, two-state fit; settings: sodium 0.088 M
Procedure, shortened: (§1)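 Cy3 signals were normalised both to pre-quench Cy3 and to control constructs. They came from library hairpins carrying annealed Cy3 and quencher oligos on a sequenced MiSeq flow cell, imaged in 50 mM Na-HEPES pH 8.0, 25 mM NaCl, in 2.5 °C steps up to 60 °C. Bootstrapped two-state fits gave melting temperature and folding enthalpy, and four replicates were combined by inverse variance. Fitted temperatures were then raised by 9.35 °C to match UV melts.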

[2] = melting temperature; fluorescence melt of hairpins on a sequencing array, two-state fit, raised by 9.35 °C to match UV melts; settings: sodium 0.088 M
Procedure, shortened: as §1

Row | Sequence | folding enthalpy [1] | Tm [2]
1 | GATCATGCGGATGATC ((((((....)))))) | -34.1 kcal/mol | 47 °C
2 | GATCATGGAAACACGATC ((((.((....)).)))) | -22.9 kcal/mol | 33.8 °C
3 | GATCATGGAAACATGATC (((((((....))))))) | -35.3 kcal/mol | 56.2 °C
4 | GATCATGGCATGATC ((((((...)))))) | -44 kcal/mol | 51.3 °C
5 | GATCATGGGGATGATC ((((((....)))))) | -29.2 kcal/mol | 46.5 °C
6 | GATCATGGTCATGATC ((((((....)))))) | -38 kcal/mol | 51.8 °C
7 | GATCATGTCATGATC ((((((...)))))) | -32.5 kcal/mol | 51.3 °C
8 | GATCATGTGAATGATC ((((((....)))))) | -39.3 kcal/mol | 54.6 °C
9 | GATCATGTTATGATC ((((((...)))))) | -36.1 kcal/mol | 50.3 °C
10 | GATCATTAAGATGATC ((((((....)))))) | -34.8 kcal/mol | 46.4 °C
11 | GATCATTACGATGATC ((((((....)))))) | -34.9 kcal/mol | 48.5 °C
12 | GATCATTATCATGATC ((((((....)))))) | -38.9 kcal/mol | 45.8 °C
13 | GATCATTATTATGATC ((((((....)))))) | -32.2 kcal/mol | 47.5 °C
14 | GATCATTCAAATGATC ((((((....)))))) | -34 kcal/mol | 47.3 °C
15 | GATCATTCAATGATC ((((((...)))))) | -30.6 kcal/mol | 47.1 °C
16 | GATCATTGGCATGATC ((((((....)))))) | -30.3 kcal/mol | 45.5 °C
17 | GATCATTGGTATGATC ((((((....)))))) | -31.8 kcal/mol | 46.3 °C
18 | GATCATTGTAATGATC ((((((....)))))) | -36 kcal/mol | 50.3 °C
19 | GATCATTTACATGATC ((((((....)))))) | -35.2 kcal/mol | 46.3 °C
20 | GATCATTTCGATGATC ((((((....)))))) | -41.6 kcal/mol | 49.2 °C
21 | GATCATTTGCATGATC ((((((....)))))) | -34.4 kcal/mol | 46.4 °C
22 | GATCCAAACATGGATC ((((((....)))))) | -32.7 kcal/mol | 50.8 °C
23 | GATCCAAAGTTGGATC ((((((....)))))) | -35.2 kcal/mol | 49.8 °C
24 | GATCCAACATTGGATC ((((((....)))))) | -43.3 kcal/mol | 50 °C

Row | Sequence | folding enthalpy [1] | Tm [2]
25 | GATCCAACTATGGATC ((((((....)))))) | -39.6 kcal/mol | 49.6 °C
26 | GATCCAACTGTGGATC ((((((....)))))) | -32.6 kcal/mol | 49.1 °C
27 | GATCCAAGATGGATC ((((((...)))))) | -34 kcal/mol | 49 °C
28 | GATCCAAGGGTGGATC ((((((....)))))) | -32 kcal/mol | 48.4 °C
29 | GATCCAAGGTTGGATC ((((((....)))))) | -37.5 kcal/mol | 51.4 °C
30 | GATCCAAGTGTGGATC ((((((....)))))) | -32.3 kcal/mol | 50.3 °C
31 | GATCCAATGCTGGATC ((((((....)))))) | -32.5 kcal/mol | 49.1 °C
32 | GATCCAATGGTGGATC ((((((....)))))) | -29.4 kcal/mol | 48.3 °C
33 | GATCCACAGTGGATC ((((((...)))))) | -40.5 kcal/mol | 49.7 °C
34 | GATCCACAGTTGGATC ((((((....)))))) | -41 kcal/mol | 49.3 °C
35 | GATCCACATTTGGATC ((((((....)))))) | -36.8 kcal/mol | 50.7 °C
36 | GATCCACCACTGGATC ((((((....)))))) | -36.9 kcal/mol | 49.4 °C
37 | GATCCACCATTGGATC ((((((....)))))) | -31.5 kcal/mol | 49.4 °C
38 | GATCCACCCATGGATC ((((((....)))))) | -34.2 kcal/mol | 50.7 °C
39 | GATCCACCGTGGATC ((((((...)))))) | -37.4 kcal/mol | 48.5 °C
40 | GATCCACCGTTGGATC ((((((....)))))) | -36.5 kcal/mol | 49.7 °C
41 | GATCCACCTCTGGATC ((((((....)))))) | -33 kcal/mol | 49 °C
42 | GATCCACCTGTGGATC ((((((....)))))) | -42.1 kcal/mol | 63.8 °C
43 | GATCCACGAAAGTGAATC (((.(((....))).))) | -24.2 kcal/mol | 42.4 °C
44 | GATCCACGAAAGTGATC (((.(((....)))))) | -21.4 kcal/mol | 41.3 °C
45 | GATCCACGAAAGTGTATC (((.(((....))).))) | -24.2 kcal/mol | 37.6 °C
46 | GATCCACGCCTGGATC ((((((....)))))) | -36.9 kcal/mol | 52.3 °C
47 | GATCCACGTCTGGATC ((((((....)))))) | -38.3 kcal/mol | 49.5 °C
48 | GATCCACTACTGGATC ((((((....)))))) | -35.5 kcal/mol | 49.7 °C

Row | Sequence | folding enthalpy [1] | Tm [2]
49 | GATCCACTAGTGGATC ((((((....)))))) | -40.6 kcal/mol | 62.3 °C
50 | GATCCACTATGGATC ((((((...)))))) | -30.6 kcal/mol | 52.7 °C
51 | GATCCAGAACTGGATC ((((((....)))))) | -37.6 kcal/mol | 56.4 °C
52 | GATCCAGAAGTGGATC ((((((....)))))) | -35.5 kcal/mol | 52.1 °C
53 | GATCCAGAATTGGATC ((((((....)))))) | -34.7 kcal/mol | 57.2 °C
54 | GATCCAGACTGGATC ((((((...)))))) | -36.9 kcal/mol | 52 °C
55 | GATCCAGAGGTGGATC ((((((....)))))) | -28.5 kcal/mol | 47.8 °C
56 | GATCCAGCCATGGATC ((((((....)))))) | -38.8 kcal/mol | 58.7 °C
57 | GATCCAGCCCTGGATC ((((((....)))))) | -48 kcal/mol | 54.1 °C
58 | GATCCAGCGGTGGATC ((((((....)))))) | -44.3 kcal/mol | 50.8 °C
59 | GATCCAGCGTGGATC ((((((...)))))) | -27.4 kcal/mol | 50.5 °C
60 | GATCCAGCGTTGGATC ((((((....)))))) | -44.2 kcal/mol | 49.6 °C
61 | GATCCAGCTCTGGATC ((((((....)))))) | -41.1 kcal/mol | 54 °C
62 | GATCCAGGACTGGATC ((((((....)))))) | -41.1 kcal/mol | 56.2 °C
63 | GATCCAGGGTTGGATC ((((((....)))))) | -34.2 kcal/mol | 50.8 °C
64 | GATCCAGGTATGGATC ((((((....)))))) | -35.1 kcal/mol | 58 °C
65 | GATCCAGGTCTGGATC ((((((....)))))) | -37.4 kcal/mol | 55 °C
66 | GATCCAGTATGGATC ((((((...)))))) | -39.8 kcal/mol | 60.1 °C
67 | GATCCAGTCCTGGATC ((((((....)))))) | -44.6 kcal/mol | 56.5 °C
68 | GATCCAGTTCTGGATC ((((((....)))))) | -39.6 kcal/mol | 55.5 °C
69 | GATCCATAGATGGATC ((((((....)))))) | -33.5 kcal/mol | 51.2 °C
70 | GATCCATCCTTGGATC ((((((....)))))) | -44.2 kcal/mol | 53.6 °C
71 | GATCCATCGGTGGATC ((((((....)))))) | -39.5 kcal/mol | 50.6 °C
72 | GATCCATCGTGGATC ((((((...)))))) | -36.9 kcal/mol | 50.8 °C
